Experiments:
Mus musculus [1] = assay: Activity in ICR mice (Mus musculus) infected with Plasmodium berghei NK65 after 4 days at 25 mg/kg/day, intraperitoneally assessed as mean survival days; format: functional; settings: route intraperitoneal
How it was run: (§1)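 Peters' 4-day suppressive test; P. berghei NK65 (drug-sensitive) in groups of five ICR mice; compound given daily for 4 days, ip or po at the stated mg kg-1 day-1. Mice followed after treatment ends; mean survival days recorded against untreated infected controls.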

Plasmodium falciparum = assay: Antimalarial activity against chloroquine-resistant Plasmodium falciparum K1; format: functional, organism-based
How it was run: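 P. falciparum K1 (chloroquine-resistant) tested in vitro by the Desjardins method; activity given as EC50.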

Mus musculus [2] = assay: Activity in ICR mice (Mus musculus) infected with Plasmodium berghei NK65 after 4 days at 10 mg/kg/day, intraperitoneally assessed as mean survival days; format: functional; settings: route intraperitoneal; how it was run: as §1
Plasmodium berghei [3] = assay: Suppression of Plasmodium berghei NK65 infected ICR mice (Mus musculus) at 10 mg/kg/day intraperitoneal dose over 4 days; format: functional
How it was run: (§2)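 Peters' 4-day suppressive test: ICR mice (five per group) infected with drug-sensitive P. berghei NK65, dosed daily for 4 days intraperitoneally or per os. Percent suppression = reduction of parasitemia in treated versus untreated infected control mice. Mice were observed after treatment to record mean survival days.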

Plasmodium berghei [4] = assay: Suppression of Plasmodium berghei NK65 infected ICR mice (Mus musculus) at 25 mg/kg/day intraperitoneal dose over 4 days; format: functional; how it was run: as §2
L6 [5] = assay: Selectivity index, EC50 for L6 cells/EC50 for Plasmodium falciparum K1; format: functional
How it was run: (§3)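 Rat skeletal myoblast L-6 line used for cytotoxicity; EC50 determined. Antiplasmodial EC50 was measured against chloroquine-resistant P. falciparum strain K1 in vitro by the Desjardins method. Selectivity index = EC50(L-6)/EC50(P. falciparum K1).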

L6 [6] = assay: Cytotoxicity against rat L6 cell line; format: functional, cell-based; how it was run: as §3
Mus musculus [7] = assay: Activity in ICR mice (Mus musculus) infected with Plasmodium berghei NK65 after 4 days at 20 mg/kg/day, intraperitoneally assessed as mean survival days; format: functional; settings: route intraperitoneal; how it was run: as §1
Mus musculus [8] = assay: Activity in ICR mice (Mus musculus) infected with Plasmodium berghei NK65 after 4 days at 100 mg/kg/day, perorally assessed as mean survival days; format: functional; settings: route oral; how it was run: as §1
Mus musculus [9] = assay: Activity in ICR mice (Mus musculus) infected with Plasmodium berghei NK65 after 4 days at 40 mg/kg/day, intraperitoneally assessed as mean survival days; format: functional; settings: route intraperitoneal; how it was run: as §1
Plasmodium berghei [10] = assay: Suppression of Plasmodium berghei NK65 infected ICR mice (Mus musculus) at 100 mg/kg/day peroral dose over 4 days; format: functional; settings: route oral; how it was run: as §2
Plasmodium berghei [11] = assay: Suppression of Plasmodium berghei NK65 infected ICR mice (Mus musculus) at 40 mg/kg/day intraperitoneal dose over 4 days; format: functional; how it was run: as §2
Plasmodium berghei [12] = assay: Suppression of Plasmodium berghei NK65 infected ICR mice (Mus musculus) at 20 mg/kg/day intraperitoneal dose over 4 days; format: functional; how it was run: as §2

Row | Compound | Activity (Mus musculus [1]) | EC50 (Plasmodium falciparum) | Activity (Plasmodium berghei [4]) | Selectivity index (L6 [5]) | EC50 (L6 [6]) | also measured
1 | CCN1C(=O)/C(=C2\Sc3ccccc3N2C)S/C1=N\c1sc2cc(Cl)ccc2[n+]1C.[Cl-] | 5.5 days |  |  |  |  | 
2 | CCN(CC)CCCC(C)Nc1ccnc2cc(Cl)ccc12 (stereo not given) [CHLOROQUINE] |  | 150 nM |  |  |  | Activity (Mus musculus [2]): 22.7 days; Activity (Plasmodium berghei [3]): 90.6%
3 | CCn1c(=O)/c(=C2\C=CC=CN2C)s/c1=C1\S/C(=N\c2sc3cc(Cl)ccc3[n+]2C)N(C(C)C)C1=O.[Cl-] | 7.7 days |  |  |  |  | 
4 | CCN1C(=O)/C(=c2/s/c(=C3/SCCN3C)c(=O)n2CC)S/C1=N\c1sc2cc(OC)ccc2[n+]1C.[Cl-] | 5 days |  | 95% |  |  | 
5 | CCN1C(=O)/C(=c2/s/c(=C3/C=Cc4ccccc4N3C)c(=O)n2CC)S/C1=N\c1sc2cc(Cl)ccc2[n+]1C.[Cl-] | 7 days |  | 49.7% |  |  | 
6 | C=CC[n+]1ccccc1/C=c1\s/c(=C2/Sc3ccccc3N2C)c(=O)n1C.Cc1ccc(S(=O)(=O)[O-])cc1 |  | 19 nM |  | 5000 | 100000 nM | Activity (Plasmodium berghei [3]): 27%
7 | CCN1C(=O)/C(=c2/s/c(=C3/C=CC=CN3C)c(=O)n2CC)S/C1=N\c1sc2cc(F)ccc2[n+]1C.[Cl-] | 10.8 days |  | 79.5% |  |  | 
8 | CCN1C(=O)/C(=c2/s/c(=C3/C=CC=CN3C)c(=O)n2CC)S/C1=N\c1scc(-c2ccc(Cl)cc2)[n+]1C.[Cl-] | 5.3 days |  | 95.6% |  |  | 
9 | CCN1C(=O)/C(=c2/s/c(=C3/C=Cc4ccccc4N3C)c(=O)n2CC)S/C1=N\c1cccc[n+]1C.[Cl-] | 5.6 days |  | 78.4% |  |  | 
10 | CCN1C(=O)/C(=c2/s/c(=C3/SCCN3C)c(=O)n2CC)S/C1=N\c1sc2cc(Cl)ccc2[n+]1C.[Cl-] | 16 days | 23 nM |  | 520 | 12000 nM | 
11 | CCN1C(=O)/C(=c2/s/c(=C3/C=CC=CN3C)c(=O)n2CC)S/C1=N\c1sc2cc(OC)ccc2[n+]1C.[Cl-] | 6.3 days |  | 98.3% |  |  | 
12 | C=CCN1C(=O)/C(=c2/s/c(=C3/SCCN3C)c(=O)n2CC)S/C1=N\c1sc2cc(Cl)ccc2[n+]1C.[Cl-] | 12.8 days |  | 73.1% |  |  | 
13 | CCN1C(=O)/C(=C2\C=Cc3ccccc3N2C)S/C1=N\c1sc2cc(Cl)ccc2[n+]1C.[Cl-] |  | 4.4 nM |  | 2500 | 11000 nM | 
14 | CCN1C(=O)/C(=c2/s/c(=C3/C=CC=CN3C)c(=O)n2CC)S/C1=N\c1sc2cc(Cl)ccc2[n+]1C.[Cl-] | 25.3 days | 10 nM |  | 4600 | 46000 nM | Activity (Mus musculus [7]): 20.3 days; Activity (Mus musculus [2]): 11.8 days; Activity (Mus musculus [8]): 6.5 days; Activity (Mus musculus [9]): 7 days; Activity (Plasmodium berghei [10]): 41.7%
15 | C=CCN1C(=O)/C(=c2/s/c(=C3/C=CC=CN3C)c(=O)n2CC)S/C1=N\c1sc2cc(Cl)ccc2[n+]1C.[Cl-] | 18 days |  | 95.7% |  |  | 
16 | CCN1C(=O)/C(=C2\C=Cc3ccccc3N2C)S/C1=N\c1cccc[n+]1C.[Cl-] |  | 5.9 nM |  | 20000 | 120000 nM | 
17 | CCN1C(=O)/C(=c2/s/c(=C3/C=CC=CN3C)c(=O)n2CC)S/C1=N\c1sc2ccccc2[n+]1C.[Cl-] | 22 days | 22 nM | 96.4% | 640 | 14000 nM | Activity (Mus musculus [7]): 19 days; Activity (Plasmodium berghei [11]): 97.8%; Activity (Plasmodium berghei [12]): 92.4%; Activity (Mus musculus [2]): 9.8 days; Activity (Mus musculus [9]): 7.8 days; Activity (Plasmodium berghei [3]): 70.8%
